Screening data as filed in PubChem BioAssay.
The full list was thinned out, with hits kept by preference.
DTT redox prof: compounds producing H2O2 with reducing agent – biochemical, NIH compound library profiling, artefact control for MLSCN library redox annotation, primary screen; DTT-dependent redox cycling H2O2, phenol red/HRP absorbance; 100% = 100 µM peroxide control, 0% = buffer; activation, % at 10 µM; AID 878; actives 0.03% (n = 200,000);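 active = activation of at least 50% relative to the plate's high and low controls in the primary single-dose screen; inactive = activation below 50%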;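 also: compound incubated with DTT at 0.8 mM final as the reducing agent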
MPTP block: inhibitors of mitochondrial permeability transition pore; isolated mouse mitochondria, Ca2+ swelling absorbance, 30 min; inhibition, % at 10 µM; actives 1.4% (n = 360,000); AID 602449;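 active = inhibition of 50% or more, scaled per plate between neutral and stimulator controls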
Lipid droplet: hepatic lipid droplet formation modulation | AML12 mouse hepatocytes, oleate lipid droplets, BODIPY imaging | inhibition, % at 6.5 µM | actives 0.4% (n = 240,000);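 active = lipid droplet intensity inhibited by at least 50%, with more than 500 cells counted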
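Test system: AML12 mouse liver cells; schedule: overnight exposure; technique: high-content imaging of BODIPY-stained droplets and DAPI nuclei; read-out: % inhibition of corrected integrated BODIPY droplet signal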
T cruzi inh: blocks replication of Trypanosoma cruzi | T. cruzi beta-gal in NIH3T3, luminescence, 90 h | inhibition, % (concentration not given with the values) | actives 1.4% (n = 300,000);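 active = mean inhibition across valid replicates above about 55%, limit read from the data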;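 also: signal also drops with host cell toxicity which is not excluded here; higher percent means less beta-gal luminescence so fewer parasites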
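System: mouse NIH/3T3 fibroblasts infected with β-gal-expressing T. cruzi Tulahuen C4 / Input: NIH/3T3 cells, 5,000 per well / Buffer or medium: Low-serum DMEM with 2% FBS / Probe or stimulus: 5000 reporter trypomastigotes per well / Schedule: ≥90 h infection period, 3 h prior cell attachment / Measured by: GalScreen luminescence, 60 min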
L major viab: inhibitors of Leishmania major promastigote growth; Leishmania major promastigotes, resazurin fluorescence viability; inhibition, % at 10 µM; actives 9% (n = 200,000); in the data active = inhibition above about 50%;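 also: promastigotes grown with compound for 44 hours at 28 °C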
Large screens that a line does not name were inactive.

Cc1ccc(-c2nc(NCc3ccco3)c3ccccc3n2)cc1	L major viab 100 (no result: DTT redox prof)
C=CCn1c(N)c(C(=O)OC(C)(C)C)c2nc3ccccc3nc21	none
COc1cc(CN2CCC(C(=O)NC3CCCC3)CC2)cc(Br)c1O	none (no result: Lipid droplet)
C=CCN(CC=C)CCCOc1ccc(Br)cc1Cl	L major viab 51
NNc1nc(Nc2ccccc2)nc(Nc2ccccc2)n1	L major viab 100.5
O=C(c1ccncc1)N1CCN(S(=O)(=O)c2ccc(F)cc2)CC1	none (no result: DTT redox prof, L major viab)
CCc1cccc(Nc2c([N+](=O)[O-])cc(C(=O)N3CC(=O)Nc4ccccc43)cc2[N+](=O)[O-])c1	T cruzi inh 77.4, L major viab 78.5
O=c1c2[nH]c3ccccc3c2ncn1C1CCCCC1	none (no result: Lipid droplet)
Cc1cc(Br)cn2c(Cc3cccc(F)c3)c(-c3ccc(C#N)cc3)nc12	none (no result: DTT redox prof, Lipid droplet, T cruzi inh, L major viab)
CCN(c1ccccc1)S(=O)(=O)c1ccc(C(=O)OC(C)C(=O)NCCC2=CCCCC2)cc1 (configuration not stated)	L major viab 96
CCCCCCCC(=O)N/N=C/c1ccc([N+](=O)[O-])o1	L major viab 91.2
CCOc1ccc2cc(C#N)c(SCC(=O)N3CCOCC3)nc2c1	none
O=C(NC(c1ccccc1)c1cc(Cl)c2cccnc2c1O)c1cccnc1 (configuration not stated)	T cruzi inh 58.1, L major viab 98.0 (no result: MPTP block)
CN(C(=O)c1ccc(NC(=O)Cc2ccc(NC(=O)C3CCCN(C(=O)CCc4ccccc4)C3)cc2)cc1)C1CC1 (configuration not stated)	none (no result: DTT redox prof, Lipid droplet, T cruzi inh, L major viab)
Nc1ccc(S(=O)(=O)NN=CC=Cc2ccccc2[N+](=O)[O-])cc1	none (no result: DTT redox prof, Lipid droplet, T cruzi inh, L major viab)
C=CCn1c(=NC(=O)C2CCCCC2)sc2cc(NC(C)=O)ccc21	L major viab 79.5
COc1ccc(CCNC(=O)CC(Cc2ccc(C)cc2)C(=O)O)cc1OC (configuration not stated)	none (no result: DTT redox prof, L major viab)
CC1(C)C(=O)Nc2ccccc2N1C(=O)COC(=O)c1cc(S(C)(=O)=O)ccc1Cl	none (no result: DTT redox prof, Lipid droplet, T cruzi inh, L major viab)
O=C(Nc1cccnc1)c1ccccc1Oc1ccccc1	none
Cc1ccc(S(=O)(=O)N/N=C\C=C\c2ccccc2)cc1	L major viab 83
Cc1cc(C)nc(NC(=NCCc2c[nH]c3ccccc23)NC(=O)Nc2ccc(Cl)c(Cl)c2)n1	T cruzi inh 62, L major viab 98
Cc1cc(C)nc(/N=C(\N)Nc2ccccc2-c2ccccc2)n1	L major viab 96
O=C(CN1CCCCCC1)N/N=C/c1cccc(Cl)c1Cl	L major viab 62
CCOc1ccccc1Oc1cn[nH]c1-c1ccc(O)cc1O	none (no result: DTT redox prof, L major viab)
Cc1ccc(-c2csc3ncnc(Oc4cccc5ccc(C)nc45)c23)cc1	none
O=[N+]([O-])c1cc(CN2CCCC2)c2cccnc2c1O	none (no result: T cruzi inh)
Cc1cc(C)c(CSc2ncc(-c3ccc([N+](=O)[O-])cc3)[nH]2)c(C)c1	T cruzi inh 58, L major viab 97 (no result: Lipid droplet)
O=C(CNC(=O)c1ccc(Br)o1)NCc1ccc(F)cc1	none (no result: DTT redox prof, L major viab)
Cc1ccc(NC(=O)c2ccncc2)cc1S(=O)(=O)N(C)C	none
O=C(Nc1ccc(N2CCN(C(=O)c3ccc(Cl)cc3)CC2)cc1)c1ccc2c(c1)OCCO2	none
CCN(Cc1ccccc1)c1ccc(N=Nc2nn(C)c(C)c2[N+](=O)[O-])cc1	none
O=C(CN1CCSCC1)N/N=C/c1ccccc1F	none
CC1(C)CCCN(C(=O)c2ccc3c(c2NCCO)C(=O)c2ccccc2C3=O)C1	Lipid droplet 98.3, L major viab 99.9
O=C1CC(c2cc([N+](=O)[O-])ccc2Cl)c2c(ccc3ccccc23)N1 (configuration not stated)	L major viab 92
CCOc1ccc(CNC(=O)CCC(=O)N2Cc3ccccc3Oc3ncccc32)cc1	none (no result: DTT redox prof, L major viab)
CCOc1ccc(-n2c(SCc3cc(=O)oc4cc(C)ccc34)nnc2-c2cccnc2)cc1	none
Cc1ccc2nc(SCC(=O)OCc3ccccc3)nc(=O)n2c1	none (no result: DTT redox prof, Lipid droplet, L major viab)
O=C(O)COc1ccccc1C(Nc1cccnc1)c1cc(Cl)c2cccnc2c1O (configuration not stated)	none
Cc1ccc(S(=O)(=O)NCCSc2nnnn2-c2cc(C)ccc2C)cc1	L major viab 100 (no result: Lipid droplet)
Cc1cccc(C)c1OCCCCCNCCO	L major viab 89.2
CC1CCN(CCCCOc2ccccc2-c2ccccc2)CC1	L major viab 99.1
O=C1c2cccc3c(Nc4ccccc4Cl)c([N+](=O)[O-])cc(c23)C(=O)N1CCO	T cruzi inh 59.3 (no result: Lipid droplet)
CC1CCC2(CC1)NC(=O)N(Cc1cccc(C(F)(F)F)c1)C2=O (configuration not stated)	L major viab 100.3
O=C(CN1CCCCCCC1)NC(=O)NC1CCCCC1	L major viab 58
COc1cc(C(C)=O)ccc1OCC(O)Cn1nc(C)c(Br)c1C (configuration not stated)	none (no result: DTT redox prof, L major viab)
O=C(NCc1ccccc1)c1ccc(C(=O)N(C2CCCCC2)C2CCCCC2)cc1	T cruzi inh 61
CCOC(=O)c1c(/N=C/N(C)C)sc(/C=N/Nc2ccccc2)c1-c1ccccc1	L major viab 95
COc1cc(CN2CCC(C(=O)N3CCN(c4ccccc4F)CC3)CC2)cc(OC)c1OC	L major viab 83
Cc1cc(C)c2c(c1)-c1c(ssc1=S)C(C)(C)N2C(=O)CN1C(=O)c2ccccc2C1=O	L major viab 97
COc1ccccc1NS(=O)(=O)c1cccc(NC(=O)c2sc3ccccc3c2Cl)c1	T cruzi inh 77.8, L major viab 95.4
COc1ccc(N/C=C\C(=O)c2ccc3c(c2)OCO3)cc1OC	L major viab 88.0 (no result: DTT redox prof)
CCc1cccc2c(C(=O)CN3C(=O)NC4(CCc5ccccc54)C3=O)c[nH]c12 (configuration not stated)	none (no result: DTT redox prof, Lipid droplet, L major viab)
Cc1ccc(NC(=O)C(C)N2CCCC2)cc1Cl (configuration not stated)	none
Clc1ccc(-c2csc(N/N=C\c3cccnc3)n2)cc1	T cruzi inh 55
CCN1CCN(C2=CC3=CC(=C(C#N)C#N)CCC3CC2)CC1 (configuration not stated)	L major viab 88 (no result: T cruzi inh)
O=C(Nc1ccccn1)c1ccc(S(=O)(=O)c2ccc(Cl)cc2)cc1	L major viab 76.2
CCCOc1ccc(NCC(=O)Nc2ccc(C)cc2C)cc1	T cruzi inh 76
CCOc1cc(N2CCOCC2)c(OCC)cc1NC(=O)c1ccccc1C	none
CC(C)N1CCN(Cc2cn[nH]c2C2CCCCC2)CC1CCO (configuration not stated)	none
Cc1nn(-c2ccccc2)c2nc(C(F)(F)F)[nH]c(=O)c12	none
COc1cccc(NC(=O)CN2C(=O)COc3ccc(S(=O)(=O)N4CCC(C)CC4)cc32)c1	none (no result: DTT redox prof, L major viab)
Cc1ccc(C2=NC3(CCCC3)N=C2SCC(=O)Nc2ccc3c(c2)OCCO3)cc1	L major viab 73 (no result: Lipid droplet)
